# Measured values of several laboratories.
# Protocols differ between the studies behind these lines.
# Target: SRSF protein kinase 2 (SRPK2, Homo sapiens, UniProt P78362)
Compound,assay,conditions,remaining binding
FC(F)(F)Oc1cccc(-c2cnc3ccc(-c4ccncc4)nn23)c1,"binding, competition with immobilised ligand",5 µM,66%
C[C@@H]1CN(c2cc(-c3nn(C)c4ccc(OC5(C)CC5)cc34)ncn2)C[C@H](C)O1,"cell-free assay, competition with immobilised ligand",1 µM,88%
N[C@H]1CCN(c2nccc(-c3cnn4ncccc34)n2)C1,binding,1 µM,62%
N#Cc1ccc(Nc2ccc3[nH]c(=O)[nH]c3c2)c(Cl)c1,"cell-free assay, competition with immobilised ligand",1 µM,100%
O=C(Nc1c[nH]nc1C(=O)NC1CCNCC1)c1cc(F)cc(F)c1,"binding, competition with immobilised ligand",1 µM,85%
Cc1cnn2ncc(-c3ccnc(N(C)C)n3)c2c1,binding,1 µM,100%
COc1ncc2cc3ccccc3nc2c1C#N,"cell-free assay, competition with immobilised ligand",5 µM,100%
O=C1NC(c2ccccn2)Sc2ccccc21 (stereo not drawn),"cell-free assay, competition with immobilised ligand",1 µM,100%
C[C@@H](c1ccc(-n2cnc3c(N)ncnc32)cc1)N1CCc2nn(C)c(Cc3ccccc3)c2C1=O,"binding, competition with immobilised ligand",0.1 µM,83%
CN(C)c1nccc(-c2cnn3ncccc23)n1,binding,1 µM,100%
CNC(=O)[C@@H]1CC[C@@H](n2c(-c3ccc4cnccc4c3)nc3ccc(C(=O)NCc4cccc(C(N)=O)c4)cc32)C1,"binding, competition with immobilised ligand",1 µM,100%
O=C(c1ccc(Nc2nccc(-c3cc4ccccc4s3)n2)cc1)N1CCC(N2CCCC2)CC1,"binding, competition with immobilised ligand",1 µM,92%
COc1cnc(Nc2cccc(S(N)(=O)=O)c2)nc1N1CCN(c2ccccc2)CC1,"binding, competition with immobilised ligand",1 µM,87%
CCOC(=O)c1cc2cc(-c3cc(C(=O)NCc4ccc(C(=O)O)cc4)nn3C)ccc2[nH]1,"cell-free assay, competition with immobilised ligand",0.1 µM,100%
O=C(NCCCN1CCOCC1)c1ccc(Nc2ncc(Cl)c(-c3ccc(Cl)s3)n2)cc1,"binding, competition with immobilised ligand",1 µM,75%
c1cnn2ncc(-c3ccnc(N4CCC45COC5)n3)c2c1,binding,1 µM,70%
Cc1c(NC(=O)c2cc(C(N)=O)nc3cc(F)ccc23)c(C(F)(F)F)nn1Cc1ccc(C(C)(C)C)cc1,"cell-free assay, competition with immobilised ligand",1 µM,97%
C[C@@H]1CCN(c2nccc(-c3cnn4ncccc34)n2)C1,binding,1 µM,100%
O=C(NCCCN1CCOCC1)c1ccc(Nc2nccc(-c3cc4ccccc4s3)n2)cc1,"binding, competition with immobilised ligand",1 µM,99%
COc1ccnn2ncc(-c3ccnc(N(C)C)n3)c12,binding,1 µM,100%
CC(=O)C1=C(C)N(c2cccc(C(F)(F)F)c2)C(=O)N[C@@H]1c1ccc(C#N)nc1,"cell-free assay, competition with immobilised ligand",1 µM,100%
